Laboratory results taken from ChEMBL document CHEMBL3286129, “Optimization of peptidomimetic boronates bearing a P3 bicyclic scaffold as proteasome inhibitors” (Eur J Med Chem, 2014).
The source made the active and inactive calls. No cut-off for these calls is given here.

How the values were obtained:
[1] = Cytotoxicity against human NSCLC cells assessed as cell growth at 10 uM relative to control; type: functional; conditions: read-out: Activity
In short: (§1)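 Single-concentration screen against a panel of human cancer cell lines. Each value is the mean percent growth across the cell lines of that tumour subpanel.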

M14 = assay: Growth inhibition of human M14 cells; type: functional
[2] = Growth inhibition of human HCT15 cells; type: functional
HOP-62 = assay: Growth inhibition of human HOP62 cells; type: functional
NCI-H23 = assay: Growth inhibition of human NCI-H23 cells; type: functional
NCI-H226 = assay: Growth inhibition of human NCI-H226 cells; type: functional
HL-60(TB) = assay: Growth inhibition of human HL-60(TB) cells; type: functional
[3] = Growth inhibition of human UACC62 cells; type: functional; conditions: UACC-62
CAKI-1 = assay: Growth inhibition of human CAKI-1 cells; type: functional
[4] = Growth inhibition of human MOLT4 cells; type: functional
[5] = Growth inhibition of human HOP92 cells; type: functional
SR = assay: Growth inhibition of human SR cells; type: functional
[6] = molecular target: Proteasome Macropain subunit (Homo sapiens) (UniProt P49721); assay: Inhibition of trypsin-like activity of 20S proteasome in human erythrocytes using Boc-Leu-Arg-Arg-AMC as substrate by fluorescence assay; type: cell-based
Chain of Proteasome Macropain subunit (Homo sapiens) (P49721 whole entry): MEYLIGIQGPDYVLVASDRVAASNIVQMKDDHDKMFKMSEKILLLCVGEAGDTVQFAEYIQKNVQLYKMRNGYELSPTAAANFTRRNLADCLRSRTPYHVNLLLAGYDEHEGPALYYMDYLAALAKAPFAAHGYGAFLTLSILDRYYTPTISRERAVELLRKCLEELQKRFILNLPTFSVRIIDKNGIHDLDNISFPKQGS
In short: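 Human 20S proteasome 0.0025 mg/mL at 30 °C in 50 mM Tris pH 7.4, 50 mM NaCl, 0.5 mM EDTA, 0.03% SDS, 7.5% DMSO. Varied inhibitor concentrations; AMC release monitored continuously for 10 min, ex 380/em 460 nm. Ki derived from progress-curve IC50 fit.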

[7] = Cytotoxicity against human colon cancer cells assessed as cell growth at 10 uM relative to control; type: functional; conditions: Cancer cell lines, read-out: Activity; in short: as §1
T47D = assay: Growth inhibition of human T47D cells; type: functional
[8] = Growth inhibition of human Hs 578T cells; type: functional
786-0 = assay: Growth inhibition of human 786-0 cells; type: functional
[9] = Growth inhibition of human LOXIMVI cells; type: functional; conditions: LOX IMVI
NCI-H522 = assay: Growth inhibition of human NCI-H522 cells; type: functional
[10] = Growth inhibition of human NCI-ADR-RES cells; type: functional
TK-10 = assay: Growth inhibition of human TK10 cells; type: functional
SK-MEL-5 = assay: Growth inhibition of human SK-MEL-5 cells; type: functional
[11] = Growth inhibition of human OVCAR3 cells; type: functional; conditions: OVCAR-3
IGROV-1 = assay: Growth inhibition of human IGROV1 cells; type: functional
[12] = Cytotoxicity against human breast cancer cells assessed as cell growth at 10 uM relative to control; type: functional; conditions: Cancer cell lines, read-out: Activity; in short: as §1
[13] = molecular target: T1, Proteasome Macropain subunit MB1 (Homo sapiens, UniProt P28074); assay: Inhibition of chymotrypsin-like activity of 20S proteasome in human erythrocytes using Suc-Leu-Leu-Val-Tyr-AMC as substrate by fluorescence assay; conditions: read-out: Ki
T1 sequence (P28074 whole entry): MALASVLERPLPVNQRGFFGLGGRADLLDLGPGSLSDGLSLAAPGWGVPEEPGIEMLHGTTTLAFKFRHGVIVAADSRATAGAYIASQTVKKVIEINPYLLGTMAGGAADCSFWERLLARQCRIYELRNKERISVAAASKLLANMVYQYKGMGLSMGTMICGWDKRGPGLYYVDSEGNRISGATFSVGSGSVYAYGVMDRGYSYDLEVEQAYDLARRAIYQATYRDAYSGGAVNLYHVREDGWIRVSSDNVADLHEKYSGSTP

DU-145 = assay: Growth inhibition of human DU145 cells; type: functional
SNB-75 = assay: Growth inhibition of human SNB75 cells; type: functional
[14] = Cytotoxicity against human prostate cancer cells assessed as cell growth at 10 uM relative to control; type: functional; conditions: Cancer cell lines, read-out: Activity; in short: as §1
[15] = Cytotoxicity against human CNSC cells assessed as cell growth at 10 uM relative to control; type: functional; conditions: read-out: Activity; in short: as §1
SN12C = assay: Growth inhibition of human SN12C cells; type: functional
HCT-116 = assay: Growth inhibition of human HCT116 cells; type: functional
COLO 205 = assay: Growth inhibition of human COLO205 cells; type: functional
[16] = Growth inhibition of human SF295 cells; type: functional; conditions: SF-295
[17] = read-out: LC50 (the source's name)

## CC(C)C[C@H](NC(=O)Cn1ccc2ccc(Br)cc2c1=O)B(O)O
[1]
  growth at 10 µM: 22%
M14
  GI50: 1.25 µM
  LC50 (concentration killing 50% of cells): > 100 µM
  TGI: 6.73 µM
[2]; HCT-15
  GI50: 3.04 µM
  TGI: > 100 µM
[2]; HCT-15, read-out: LC50 (the source's name)
  CC50: > 100 µM
HOP-62
  GI50: 4.94 µM
  TGI: 27.6 µM
HOP-62; [17]
  CC50: > 100 µM
NCI-H23
  GI50: 5.05 µM
  TGI: > 100 µM
NCI-H23; [17]
  CC50: > 100 µM
NCI-H226
  GI50: 0.47 µM
  TGI: 1.84 µM
NCI-H226; [17]
  CC50: 5.39 µM
HL-60(TB)
  GI50: 0.38 µM
  TGI: 5.34 µM
HL-60(TB); [17]
  CC50: > 100 µM
[3]
  GI50: 1.86 µM
  LC50 (concentration killing 50% of cells): 97 µM
  TGI: 10.4 µM
CAKI-1
  GI50: 0.41 µM
  TGI: 10.5 µM
CAKI-1; [17]
  CC50: > 100 µM
[4]; MOLT-4
  GI50: 0.3 µM
  TGI: 1.57 µM
[4]; MOLT-4, read-out: LC50 (the source's name)
  CC50: > 100 µM
[5]; HOP-92
  GI50: 2.56 µM
  TGI: 8.7 µM
[5]; HOP-92, read-out: LC50 (the source's name)
  CC50: > 100 µM
SR
  GI50: 0.27 µM
  TGI: 12.2 µM
SR; [17]
  CC50: > 100 µM
[6]
  inhibition: inactive
[7]
  growth at 10 µM: 3.27%
T47D
  GI50: 0.78 µM
  TGI: 12.4 µM
T47D; [17]
  CC50: > 100 µM
[8]
  GI50: 2.94 µM
  TGI: 75.1 µM
[8]; [17]
  CC50: > 100 µM
786-0
  GI50: 4.06 µM
  TGI: > 100 µM
786-0; [17]
  CC50: > 100 µM
[9]
  GI50: 0.43 µM
  TGI: 1.85 µM
[9]; [17]
  CC50: 7.21 µM
NCI-H522
  GI50: 0.59 µM
  LC50: 9.06 µM
  TGI: 2.54 µM
[10]
  GI50: 21.5 µM
  LC50: > 100 µM
  TGI: > 100 µM
TK-10
  GI50: 0.65 µM
  LC50: > 100 µM
  TGI: 7.22 µM
SK-MEL-5
  GI50: 0.8 µM
  LC50 (concentration killing 50% of cells): 7.88 µM
  TGI: 2.65 µM
[11]
  GI50: 0.6 µM
  LC50 (concentration killing 50% of cells): > 100 µM
  TGI: 3.95 µM
IGROV-1
  GI50: 6.16 µM
  LC50: > 100 µM
  TGI: 46.9 µM
[12]
  growth at 10 µM: 2.23%
[13]
  Ki: 0.053 µM
DU-145
  GI50: 6.05 µM
  TGI: > 100 µM
DU-145; [17]
  CC50: > 100 µM
SNB-75
  GI50: 2.13 µM
  LC50: 63.3 µM
  TGI: 9.09 µM
[14]
  growth at 10 µM: 42.9%
[15]
  growth at 10 µM: 24.3%
SN12C
  GI50: 3.52 µM
  TGI: 55.2 µM
SN12C; [17]
  CC50: > 100 µM
HCT-116
  GI50: 0.6 µM
  LC50: 95.8 µM
  TGI: 3.57 µM
COLO 205
  GI50: 2.83 µM
  TGI: > 100 µM
COLO 205; [17]
  CC50: > 100 µM
[16]
  GI50: 2.03 µM
  LC50: 86.4 µM
  TGI: 15.9 µM
